Our source for the %max and EC50 values is ChEMBL document CHEMBL4433251, “Discovery of BR102375, a new class of non-TZD PPARγ full agonist for the treatment of type 2 diabetes” (Bioorg Med Chem Lett, 2019).

Usually EC50 stands for the concentration that produces a half-maximal response.

The structures appear in SMILES notation.

Assay [1] concerns the target T1, Peroxisome proliferator-activated receptor gamma (Mus musculus) (UniProt P37238).
T1 sequence (whole entry): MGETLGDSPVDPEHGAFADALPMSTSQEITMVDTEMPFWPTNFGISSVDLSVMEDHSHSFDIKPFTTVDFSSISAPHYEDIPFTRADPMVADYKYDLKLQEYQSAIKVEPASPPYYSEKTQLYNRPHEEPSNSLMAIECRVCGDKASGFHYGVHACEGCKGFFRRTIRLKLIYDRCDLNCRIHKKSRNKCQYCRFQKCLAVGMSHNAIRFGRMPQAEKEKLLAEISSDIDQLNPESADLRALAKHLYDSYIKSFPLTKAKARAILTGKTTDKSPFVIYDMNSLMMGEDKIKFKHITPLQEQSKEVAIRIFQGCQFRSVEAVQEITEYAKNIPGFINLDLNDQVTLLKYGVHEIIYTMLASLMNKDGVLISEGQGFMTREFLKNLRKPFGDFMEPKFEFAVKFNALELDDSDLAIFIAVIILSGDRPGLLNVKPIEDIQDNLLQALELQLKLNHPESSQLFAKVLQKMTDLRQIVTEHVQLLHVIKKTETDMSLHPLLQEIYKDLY
The assay can be described thus: Agonist activity at GAL4-tagged mouse PPARgamma LBD expressed in monkey CV1 cells assessed as receptor transactivation incubated for 24 hrs by luciferase reporter gene assay relative to telmisartan. It counts as cell-based.

Assay [2] deals with T2, Peroxisome proliferator-activated receptor gamma (Homo sapiens) (UniProt P37231).
T2 sequence (whole entry): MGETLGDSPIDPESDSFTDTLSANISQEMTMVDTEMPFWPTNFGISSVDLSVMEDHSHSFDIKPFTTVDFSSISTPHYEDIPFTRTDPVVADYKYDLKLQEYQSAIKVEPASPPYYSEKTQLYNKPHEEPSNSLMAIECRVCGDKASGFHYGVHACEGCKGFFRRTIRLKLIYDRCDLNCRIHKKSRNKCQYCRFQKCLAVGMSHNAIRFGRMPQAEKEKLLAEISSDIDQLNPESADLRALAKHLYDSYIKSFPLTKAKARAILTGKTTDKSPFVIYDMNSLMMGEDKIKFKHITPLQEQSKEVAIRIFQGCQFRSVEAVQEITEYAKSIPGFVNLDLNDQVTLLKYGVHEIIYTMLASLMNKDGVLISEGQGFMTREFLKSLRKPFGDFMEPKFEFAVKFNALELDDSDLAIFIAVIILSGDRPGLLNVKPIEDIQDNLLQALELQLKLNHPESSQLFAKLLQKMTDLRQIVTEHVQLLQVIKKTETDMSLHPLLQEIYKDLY
The assay can be described thus: Agonist activity at PPARgamma (unknown origin) assessed as receptor transactivation after 24 hrs by TK-PPRE-Luc expressing cells based luciferase reporter gene assay relative to pioglitazone. In short, it runs like this: (§1)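 Luciferase reporter gene assay in cells transfected with PPRE and luciferase genes; luciferase induction measured over a range of concentrations to derive EC50 and Amax; Amax expressed as a percentage relative to pioglitazone.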
(In general: In a reporter assay the amount or activity of a reporter protein is the signal.)

For assay [3], the target named is T3, Peroxisome proliferator-activated receptor gamma (Homo sapiens, UniProt P37231).
T3 sequence (P37231 whole entry): T2 sequence (whole entry)
Briefly: Agonist activity at PPARgamma (unknown origin) assessed as receptor transactivation after 24 hrs by TK-PPRE-Luc expressing cells based luciferase reporter gene assay. In short, it runs like this: as §1

With `CCCCc1nc(C(C)C)c(Cc2nnc(C)s2)c(=O)n1Cc1ccc(-c2ccccc2-c2noc(=O)[nH]2)cc1`, the %max in assay [1] came out at 79%.

Turning to `CCCCc1nc(C)c(Cc2nc(Cc3cccc(F)c3)no2)c(=O)n1Cc1ccc(-c2ccccc2-c2noc(=O)[nH]2)cc1`, the %max in assay [2] was found to be 82%. The EC50 in assay [3] is 1390 nM.

`CCCCc1nc(C)c(Cc2noc(C(C)C)n2)c(=O)n1Cc1ccc(-c2ccccc2-c2noc(=O)[nH]2)cc1`: the %max in assay [1] turned out to be 233%.

For the molecule `CCCCc1nc(C)c(Cc2nc(Cc3ccc(F)cc3)no2)c(=O)n1Cc1ccc(-c2ccccc2-c2noc(=O)[nH]2)cc1`, in assay [2], the %max worked out at 81%. In addition, the EC50 in assay [3] is 2410 nM.

As to `CCCCc1nc(C(C)C)c(Cc2nc(Cc3ccccc3)no2)c(=O)n1Cc1ccc(-c2ccccc2-c2noc(=O)[nH]2)cc1`, the %max in assay [2] turned out to be 92%. For the same molecule, the EC50 in assay [3] turned out to be 1140 nM.

Consider `CCCCc1nc(C)c(Cc2noc(C(C)(C)C)n2)c(=O)n1Cc1ccc(-c2ccccc2-c2noc(=O)[nH]2)cc1`, for which the %max in assay [1] is 258%.

Regarding `CCCCc1nc(C)c(Cc2nc(C(C)C)no2)c(=O)n1Cc1ccc(-c2ccccc2-c2noc(=O)[nH]2)cc1`, the %max in assay [2] is 101%. Also, the EC50 in assay [3] worked out at 1320 nM.

With `CCCCc1nc(C)c(Cc2noc(-c3ccccc3F)n2)c(=O)n1Cc1ccc(-c2ccccc2-c2noc(=O)[nH]2)cc1`, the %max in assay [1] was found to be 150%.

On to `CCCCc1nc(C)c(Cc2nc(C)ns2)c(=O)n1Cc1ccc(-c2ccccc2-c2noc(=O)[nH]2)cc1`, for which, in assay [1], the %max was determined as 93%.

Take `CCCCc1nc(C(C)C)c(Cc2nnc(C)o2)c(=O)n1Cc1ccc(-c2ccccc2-c2noc(=O)[nH]2)cc1`: the %max in assay [1] is 80%.

Consider `CCCCc1nc(C)c(Cc2nc(COC)no2)c(=O)n1Cc1ccc(-c2ccccc2-c2noc(=O)[nH]2)cc1`, for which the %max in assay [2] was 60%. Further, the EC50 in assay [3] came to 3390 nM.

As for `CCCCc1nc(C(C)C)c(Cc2nnc(C(C)(C)C)s2)c(=O)n1Cc1ccc(-c2ccccc2-c2noc(=O)[nH]2)cc1`, the %max in assay [1] was found to be 180%.

Turning to `CCCCc1nc(C)c(Cc2nnc(-c3ccc(F)cc3)[nH]2)c(=O)n1Cc1ccc(-c2ccccc2-c2noc(=O)[nH]2)cc1`, in assay [1], the %max amounted to 71%.

Consider `CCCCc1nc(C)c(Cc2nc(C3CC3)no2)c(=O)n1Cc1ccc(-c2ccccc2-c2noc(=O)[nH]2)cc1`, for which the %max in assay [2] turned out to be 89%. In addition, in assay [3], the EC50 amounted to 4250 nM.

`CCCCc1nc(C)c(Cc2nc(Cc3cc(F)cc(F)c3)no2)c(=O)n1Cc1ccc(-c2ccccc2-c2noc(=O)[nH]2)cc1`: the %max in assay [2] was found to be 72%. Further, the EC50 in assay [3] came out at 1380 nM.

For the molecule `CCCCc1nc(C)c(Cc2nc(Cc3ccccc3)no2)c(=O)n1Cc1ccc(-c2ccccc2-c2noc(=O)[nH]2)cc1`, the %max in assay [2] was found to be 105%. Moreover, in assay [3], the concentration giving a half-maximal response (EC50) came to 1750 nM.

Turning to `CCCCc1nc(C(C)C)c(Cc2nc(C)ns2)c(=O)n1Cc1ccc(-c2ccccc2-c2noc(=O)[nH]2)cc1`, the %max in assay [1] was 79%.

Regarding `CCCCc1nc(C)c(Cc2nc(CCOC)no2)c(=O)n1Cc1ccc(-c2ccccc2-c2noc(=O)[nH]2)cc1`, in assay [2], the %max stood at 68%. Besides, the 50% effective concentration (EC50) in assay [3] came to 4210 nM.

As for `CCCCc1nc(C(C)C)c(Cc2nc(C3CC3)no2)c(=O)n1Cc1ccc(-c2ccccc2-c2noc(=O)[nH]2)cc1`, the %max in assay [2] was 102%. Further, the EC50 in assay [3] was 2550 nM.

Take `CCCCc1nc(C)c(Cc2nc(C)n[nH]2)c(=O)n1Cc1ccc(-c2ccccc2-c2noc(=O)[nH]2)cc1`: the %max in assay [1] amounted to 61%.

On to `CCCCc1nc(C)c(Cc2nc(C)no2)c(=O)n1Cc1ccc(-c2ccccc2-c2noc(=O)[nH]2)cc1`, for which the %max in assay [1] was found to be 136%.

Take `CCCCc1nc(C(C)C)c(Cc2nc(Cc3ccc(F)cc3)no2)c(=O)n1Cc1ccc(-c2ccccc2-c2noc(=O)[nH]2)cc1`: the %max in assay [2] was 80%. Also, in assay [3], the EC50 was 1480 nM.

For `CCCCc1nc(C(C)C)c(Cc2nnc(-c3ccc(OC)cc3)o2)c(=O)n1Cc1ccc(-c2ccccc2-c2noc(=O)[nH]2)cc1`, the %max in assay [1] is 73%.

For `CCCCc1nc(C)c(Cc2nnc(C)s2)c(=O)n1Cc1ccc(-c2ccccc2-c2noc(=O)[nH]2)cc1`, in assay [1], the %max came to 71%.
